The source made the active and inactive calls. The rule behind the calls is not given here.
Columns and labels:
[1] = tested on: N2a; assay: Increase in 7-DHC levels in Dhcr7-deficient mouse Neuro2a cells at 200 nM after 24 hrs by LC-MS analysis; type: functional, cell-based
How it was run: (§1)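 384-well screen: Dhcr7-deficient Neuro2a cells (13000/well, 0.5% FBS) with compound at 20 or 200 nM (five wells each), 24 h at 37 °C. Cells counted after Hoechst imaging, then methanol lysis with d7-7-DHC standard, PTAD derivatization 20 min at RT, UPLC-MS SRM (7-DHC 560→365). Read-out is pg 7-DHC per cell.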

[2] = tested on: N2a; assay: Decrease in desmosterol levels in mouse Neuro2a cells by LC-MS analysis; type: functional, cell-based
How it was run: (§2)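 Control Neuro2a cells (10000/well, 0.5% FBS) on compound, 24 h. Hoechst cell count, then methanol lysis with labelled standards (d7-7-DHC, 13C3-desmosterol, 13C3-lanosterol), PTAD derivatization 20 min at RT, UPLC-MS SRM. GC-MS of silylated extract for further sterols.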

[3] = tested on: N2a; assay: Increase in 7-DHC levels in mouse Neuro2a cells at 100 nM by LC-MS analysis; type: functional
How it was run: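 Control Neuro2a cells in 96-well plates, treated at 1, 10 and 100 nM. 7-DHC measured by PTAD derivatization and UPLC-MS against deuterated 7-DHC standard; n > 3.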

[4] = tested on: N2a; assay: Decrease in lanosterol levels in mouse Neuro2a cells by LC-MS analysis; type: functional, cell-based; how it was run: as §2
[5] = molecular target: T1, 3-beta-hydroxysteroid-Delta(8),Delta(7)-isomerase (Mus musculus) (UniProt P70245); assay: Inhibition of delta 8-7 isomerase in Dhcr7-deficient mouse Neuro2a cells assessed as decrease in 7-DHC levels at 1 uM by LC-MS/GC-MS analysis; type: cell-based
T1 sequence (whole entry): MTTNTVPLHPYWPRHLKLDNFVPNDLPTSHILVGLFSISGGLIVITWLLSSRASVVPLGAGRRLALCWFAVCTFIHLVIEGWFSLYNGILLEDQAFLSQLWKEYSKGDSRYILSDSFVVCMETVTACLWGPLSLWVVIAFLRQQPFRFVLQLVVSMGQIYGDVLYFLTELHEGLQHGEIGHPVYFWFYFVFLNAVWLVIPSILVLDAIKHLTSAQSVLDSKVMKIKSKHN
How it was run: (§3)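 Dhcr7-deficient Neuro2a cells (13000/well, 0.5% FBS medium) on predeposited compound, 24 h at 37 °C. Hoechst-stained and imaged to count cells. Lysed in methanol containing isotope-labelled sterol standards, derivatized with PTAD 20 min at RT, then isocratic C18 UPLC-MS/SRM. Remaining extract silylated with BSTFA for GC-MS, quantified against d7-cholesterol. Follow-up runs in triplicate.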

[6] = molecular target: 3-beta-hydroxysteroid-Delta(8),Delta(7)-isomerase (Homo sapiens) (UniProt Q15125); assay: Inhibition of delta 8-7 isomerase in human SLOS fibroblasts assessed as decrease in 7-DHC levels at 100 nM after 5 days by LC-MS/GC-MS analysis
How it was run: (§4)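 SLOS patient skin fibroblasts (passage 8–20; three different lines) grown in 96-well plates in delipidated serum with compound for 5 days. 7-DHC and cholesterol quantified by PTAD-derivatisation UPLC-MS with isotopic standards. Values expressed as percentage of 7-DHC in the same cells grown without compound.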

[7] = Cytotoxicity against human SLOS fibroblasts at 5 uM after 5 days by Cell Titer assay; type: cell-based; details: fibroblast, 120 h
[8] = molecular target: T1, 3-beta-hydroxysteroid-Delta(8),Delta(7)-isomerase (Mus musculus); assay: Inhibition of delta 8-7 isomerase in Dhcr7-deficient mouse Neuro2a cells assessed as increase in zymostenol levels at 1 uM by LC-MS/GC-MS analysis; type: cell-based
How it was run: (§5)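 Follow-up (verification) assay in 96-well plates, run as the 384-well screen, in triplicate, at varying compound concentrations. Cells counted by Hoechst imaging, washed with PBS, then lysed in MeOH with BHT/TPP and isotope standards (d7-Chol, d7-7-DHC, 13C3-Des, 13C3-Lan). Sterols derivatised with PTAD for 20 min at RT and quantified by C18 UPLC-MS (SRM). Remaining sample silylated with BSTFA and run on GC-MS, quantified against d7-Chol.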

[9] = molecular target: T2, Delta(24)-sterol reductase (Mus musculus) (UniProt Q8VCH6); assay: Inhibition of DR24 in Dhcr7-deficient mouse Neuro2a cells assessed as decrease in 7-DHC levels at 1 uM by LC-MS/GC-MS analysis; type: cell-based; how it was run: as §3
T2 sequence (whole entry): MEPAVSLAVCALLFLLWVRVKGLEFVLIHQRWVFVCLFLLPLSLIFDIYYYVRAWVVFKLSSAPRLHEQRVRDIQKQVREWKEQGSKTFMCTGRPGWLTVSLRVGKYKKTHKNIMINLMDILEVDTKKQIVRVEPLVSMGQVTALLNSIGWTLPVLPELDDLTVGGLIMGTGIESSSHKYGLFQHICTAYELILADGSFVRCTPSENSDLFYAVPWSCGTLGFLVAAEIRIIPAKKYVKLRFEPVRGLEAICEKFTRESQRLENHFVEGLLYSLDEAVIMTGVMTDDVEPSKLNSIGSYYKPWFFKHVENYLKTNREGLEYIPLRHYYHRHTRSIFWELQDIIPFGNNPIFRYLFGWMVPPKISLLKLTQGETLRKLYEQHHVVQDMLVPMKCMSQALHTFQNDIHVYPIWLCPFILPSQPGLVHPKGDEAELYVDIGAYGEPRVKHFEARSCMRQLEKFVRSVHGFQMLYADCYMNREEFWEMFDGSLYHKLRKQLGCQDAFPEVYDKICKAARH

[10] = molecular target: T1, 3-beta-hydroxysteroid-Delta(8),Delta(7)-isomerase (Mus musculus); assay: Inhibition of delta 8-7 isomerase in mouse Neuro2a cells assessed as decrease in 7-DHC levels at 1 uM by LC-MS/GC-MS analysis; type: cell-based; how it was run: as §2
[11] = molecular target: T1, 3-beta-hydroxysteroid-Delta(8),Delta(7)-isomerase (Mus musculus); assay: Inhibition of delta 8-7 isomerase in Dhcr7-deficient mouse Neuro2a cells assessed as increase in zymosterol levels at 1 uM by LC-MS/GC-MS analysis; type: cell-based; how it was run: as §5
[12] = molecular target: T2, Delta(24)-sterol reductase (Mus musculus); assay: Inhibition of DR24 in mouse Neuro2a cells assessed as decrease in 7-DHC levels at 1 uM by LC-MS/GC-MS analysis; type: cell-based; how it was run: as §2
[13] = molecular target: T1, 3-beta-hydroxysteroid-Delta(8),Delta(7)-isomerase (Mus musculus); assay: Inhibition of delta 8-7 isomerase in Dhcr7-deficient mouse Neuro2a cells assessed as decrease in cholesterol levels at 1 uM by LC-MS/GC-MS analysis; type: cell-based; how it was run: as §5
[14] = molecular target: T3, Delta(24)-sterol reductase (Homo sapiens) (UniProt Q15392); assay: Inhibition of DR24 in human SLOS fibroblasts assessed as decrease in 7-DHC levels at 100 nM after 5 days by LC-MS/GC-MS analysis; how it was run: as §4
T3 sequence (whole entry): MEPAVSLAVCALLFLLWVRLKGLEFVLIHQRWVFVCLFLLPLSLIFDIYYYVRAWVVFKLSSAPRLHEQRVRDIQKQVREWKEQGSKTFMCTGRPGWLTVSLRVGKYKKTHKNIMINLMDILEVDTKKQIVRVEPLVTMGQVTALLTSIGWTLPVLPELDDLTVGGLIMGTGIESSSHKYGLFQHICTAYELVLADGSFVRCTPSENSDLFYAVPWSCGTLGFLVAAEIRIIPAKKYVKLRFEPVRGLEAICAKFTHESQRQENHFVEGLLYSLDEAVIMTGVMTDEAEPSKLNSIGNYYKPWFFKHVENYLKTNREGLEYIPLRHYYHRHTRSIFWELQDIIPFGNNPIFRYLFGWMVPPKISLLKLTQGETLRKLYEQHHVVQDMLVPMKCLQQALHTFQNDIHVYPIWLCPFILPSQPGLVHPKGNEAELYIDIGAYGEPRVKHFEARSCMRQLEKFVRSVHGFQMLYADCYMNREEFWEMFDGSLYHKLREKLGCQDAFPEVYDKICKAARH

[15] = molecular target: T3, Delta(24)-sterol reductase (Homo sapiens); assay: Inhibition of DR24 in human SLOS fibroblasts assessed as decrease in 7-DHC levels at 10 nM after 5 days by LC-MS/GC-MS analysis
How it was run: (§6)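 SLOS patient skin fibroblasts (passage 8–20) grown in 96-well plates in delipidated serum with compound for 5 days; three different SLOS lines. Sterols quantified by PTAD-derivatized UPLC-MS plus GC-MS; 7-DHC expressed as percentage of untreated cells.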

[16] = tested on: Fibroblast; assay: Decrease in cholesterol levels in human SLOS fibroblasts at 10 nM after 5 days by LC-MS/GC-MS analysis; type: functional, cell-based; how it was run: as §6
[17] = molecular target: T2, Delta(24)-sterol reductase (Mus musculus); assay: Inhibition of DR24 in Dhcr7-deficient mouse Neuro2a cells assessed as decrease in 7-DHC levels at 200 nM after 24 hrs by LC-MS analysis; type: cell-based; how it was run: as §1
[18] = molecular target: T2, Delta(24)-sterol reductase (Mus musculus); assay: Inhibition of DR24 in Dhcr7-deficient mouse Neuro2a cells assessed as decrease in 7-DHC levels at 20 nM after 24 hrs by LC-MS analysis; type: cell-based; how it was run: as §1
[19] = molecular target: T1, 3-beta-hydroxysteroid-Delta(8),Delta(7)-isomerase (Mus musculus); assay: Inhibition of delta 8-7 isomerase in Dhcr7-deficient mouse Neuro2a cells assessed as decrease in 7-DHC levels at 200 nM after 24 hrs by LC-MS analysis; type: cell-based
How it was run: (§7)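 384-well screen: Dhcr7-deficient Neuro2a cells (13000/well) dispensed in 0.5% FBS medium onto predeposited compound (five wells each at 20 and 200 nM) and incubated 24 h at 37 °C. Nuclei Hoechst-stained and counted by automated imaging. Cells lysed in MeOH with deuterated and 13C standards, then derivatised with PTAD for 20 min at RT. 7-DHC measured by isocratic UPLC-MS (SRM) and expressed as pg per cell; DMSO wells served as controls.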

[20] = molecular target: 3-beta-hydroxysteroid-Delta(8),Delta(7)-isomerase (Homo sapiens) (UniProt Q15125); assay: Inhibition of delta 8-7 isomerase in human SLOS fibroblasts assessed as decrease in 7-DHC levels at 10 nM after 5 days by LC-MS/GC-MS analysis; how it was run: as §6
[21] = molecular target: T1, 3-beta-hydroxysteroid-Delta(8),Delta(7)-isomerase (Mus musculus); assay: Inhibition of delta 8-7 isomerase in Dhcr7-deficient mouse Neuro2a cells assessed as decrease in 7-DHC levels at 20 nM after 24 hrs by LC-MS analysis; type: cell-based; how it was run: as §7

3-beta-hydroxysteroid-Delta(8),Delta(7)-isomerase (Homo sapiens), sequence (Q15125 whole entry): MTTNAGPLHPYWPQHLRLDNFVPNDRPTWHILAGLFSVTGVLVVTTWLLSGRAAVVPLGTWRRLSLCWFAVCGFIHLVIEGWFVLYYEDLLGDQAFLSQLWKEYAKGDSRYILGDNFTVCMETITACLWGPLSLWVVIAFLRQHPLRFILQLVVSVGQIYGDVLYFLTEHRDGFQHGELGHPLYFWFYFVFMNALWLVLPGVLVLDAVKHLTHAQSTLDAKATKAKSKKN

For `O=C1CCc2ccc(OCCCCN3CCN(c4cccc(Cl)c4Cl)CC3)cc2N1` [ARIPIPRAZOLE], the Activity [1] was “Active”, the Activity [2] was “Active” and the “fold change (FC)” value [3] was 40. The Activity [4] was “Active”.

In the case of `CN(C)CCOc1ccc(/C(=C(/CCCl)c2ccccc2)c2ccccc2)cc1` [TOREMIFENE], the inhibition [5] is reported as “Active”, the inhibition [6] is reported as “Active” and the Activity [7] is reported as “Toxic”. The inhibition [8] was “Active”, the inhibition [9] was “Active” and the “Activity (decrease in 7-DHC levels)” value [10] was “Active”. The inhibition [11] was “Active”, the inhibition [12] was “Active” and the inhibition [13] was “Active”. The inhibition [14] was “Active”.

For `CCN(CC)CCOc1ccc(C(=C(Cl)c2ccccc2)c2ccccc2)cc1` [CLOMIPHENE], the inhibition [15] was “Active”, the inhibition [5] was “Active” and the Activity [7] was “Non-toxic”. The Activity [16] was “inactive”, the inhibition [17] was “Active” and the inhibition [18] was “Active”. The inhibition [8] was “Active”, the inhibition [9] was “Active” and the “Activity (decrease in 7-DHC levels)” value [10] was “Active”. For the same compound, the inhibition [19] was “Active”, the inhibition [11] was “Active” and the “Decrease in 7-DHC levels (active/inactive call)” value [12] was “Active”. For the same compound, the inhibition [13] was “Active”, the inhibition [20] was “Active” and the inhibition [21] was “Active”.

Source: ChEMBL document CHEMBL3774374, “The Effect of Small Molecules on Sterol Homeostasis: Measuring 7-Dehydrocholesterol in Dhcr7-Deficient Neuro2a Cells and Human Fibroblasts” (J Med Chem, 2016)
